Reference: ChEMBL document CHEMBL1154352, “Toll-like receptor 7 selective synthetic oligoribonucleotide agonists: synthesis and structure-activity relationship studies” (J Med Chem, 2009)
The source made the active and inactive calls. The calls are words filed in the database; no cut-off is given here.

Legend:
Homo sapiens [1] = species: Homo sapiens; assay: Immunostimulatory activity in human pDC assessed as induction of IL6 at 100 ug/ml after 24 hrs; type: functional
In short: (§1)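 Human pDCs plated at 1 × 10^6 cells/mL; compounds in PBS added, 37 °C for 24 h; supernatant cytokines/chemokines by human Luminex multiplex kit.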

PBMC [2] = assay: Immunomodulatory activity in human PBMC assessed as induction of IL1-beta at 50 ug/ml after 24 hrs; type: functional, cell-based
In short: (§2)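 Human PBMCs plated at 5 × 10^6 cells/mL; compounds dissolved in PBS added at various concentrations, 37 °C for 24 h. Supernatant cytokines/chemokines quantified with human Luminex multiplex kit.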

PBMC [3] = assay: Immunomodulatory activity in human PBMC assessed as induction of TNFalpha at 50 ug/ml after 24 hrs; type: functional, cell-based; in short: as §2
Homo sapiens [4] = species: Homo sapiens; assay: Immunostimulatory activity in human pDC assessed as induction of IFNalpha at 100 ug/ml after 24 hrs; type: functional; in short: as §1
Homo sapiens [5] = species: Homo sapiens; assay: Immunostimulatory activity in human mDC assessed as induction of IL6 at 100 ug/ml after 24 hrs; type: functional
In short: (§3)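 Human mDCs isolated from PBMCs by CD19+ B-cell depletion then BDCA1 positive selection; plated at 1 × 10^6 cells/mL, compounds in PBS, 37 °C for 24 h; supernatant cytokines by human Luminex multiplex. Representative of four independent experiments.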

Mus musculus = assay: Immunomodulatory activity in C57BL/6 mouse assessed as induction of IL12 release at 25 mg/kg, sc after 2 hrs by ELISA; type: functional, organism-based; set-up: dose 25 mg/kg
In short: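 Female C57BL/6 wild-type mice, 5–8 weeks old, n=3; compounds given subcutaneously at 10 or 25 mg/kg. Retro-orbital blood at 2 h; serum cytokines by mouse Luminex multiplex or IL-12 ELISA.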

Homo sapiens [6] = species: Homo sapiens; assay: Immunostimulatory activity in human mDC assessed as induction of TNFalpha at 100 ug/ml after 24 hrs; type: functional; in short: as §3
Homo sapiens [7] = species: Homo sapiens; assay: Ratio of human TLR7 activity to human TLR8 activity
In short: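 TLR7/TLR8 ratio computed from fold NF-κB (SEAP reporter) activation in HEK293 cells stably expressing human TLR7 versus TLR8, compounds at 50 μg/mL, 18 h exposure; representative of three independent experiments.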

PBMC [8] = assay: Immunomodulatory activity in human PBMC assessed as induction of MIP1alpha at 50 ug/ml after 24 hrs; type: functional, cell-based; in short: as §2
Homo sapiens [9] = species: Homo sapiens; assay: Immunostimulatory activity in human mDC assessed as induction of IFNalpha at 100 ug/ml after 24 hrs; type: functional; in short: as §3
Homo sapiens [10] = species: Homo sapiens; assay: Immunostimulatory activity in human pDC assessed as induction of IP10 at 100 ug/ml after 24 hrs; type: functional; in short: as §1
Homo sapiens [11] = species: Homo sapiens; assay: Immunostimulatory activity in human mDC assessed as induction of IL12 at 100 ug/ml after 24 hrs; type: functional; in short: as §3
PBMC [12] = assay: Immunomodulatory activity in human PBMC assessed as induction of IL10 after 24 hrs; type: functional, cell-based; in short: as §2
PBMC [13] = assay: Immunomodulatory activity in human PBMC assessed as induction of IFNalpha after 24 hrs; type: functional, cell-based; in short: as §2
PBMC [14] = assay: Immunomodulatory activity in human PBMC assessed as induction of IFNalpha at 50 ug/ml after 24 hrs; type: functional, cell-based; in short: as §2
PBMC [15] = assay: Immunomodulatory activity in human PBMC assessed as induction of MCP1 at 50 ug/ml after 24 hrs; type: functional, cell-based; in short: as §2
PBMC [16] = assay: Immunomodulatory activity in human PBMC assessed as induction of IL6 at 50 ug/ml after 24 hrs; type: functional, cell-based; in short: as §2
PBMC [17] = assay: Immunomodulatory activity in human PBMC assessed as induction of IP10 at 50 ug/ml after 24 hrs; type: functional, cell-based; in short: as §2
PBMC [18] = assay: Immunomodulatory activity in human PBMC assessed as induction of IP10 after 24 hrs; type: functional, cell-based; in short: as §2
PBMC [19] = assay: Immunomodulatory activity in human PBMC assessed as induction of IL12 at 50 ug/ml after 24 hrs; type: functional, cell-based; in short: as §2
Homo sapiens [20] = species: Homo sapiens; assay: Immunostimulatory activity in human mDC assessed as induction of IP10 at 100 ug/ml after 24 hrs; type: functional; in short: as §3
[21] = target: T1, Toll-like receptor 7 (Homo sapiens) (UniProt Q9NYK1); assay: Activation of human TLR7 expressed in HEK293XL assessed as fold induction of NF-kappaB activity at 50 ug/ml after 18 hrs by reporter gene assay relative to control
T1 sequence (whole entry): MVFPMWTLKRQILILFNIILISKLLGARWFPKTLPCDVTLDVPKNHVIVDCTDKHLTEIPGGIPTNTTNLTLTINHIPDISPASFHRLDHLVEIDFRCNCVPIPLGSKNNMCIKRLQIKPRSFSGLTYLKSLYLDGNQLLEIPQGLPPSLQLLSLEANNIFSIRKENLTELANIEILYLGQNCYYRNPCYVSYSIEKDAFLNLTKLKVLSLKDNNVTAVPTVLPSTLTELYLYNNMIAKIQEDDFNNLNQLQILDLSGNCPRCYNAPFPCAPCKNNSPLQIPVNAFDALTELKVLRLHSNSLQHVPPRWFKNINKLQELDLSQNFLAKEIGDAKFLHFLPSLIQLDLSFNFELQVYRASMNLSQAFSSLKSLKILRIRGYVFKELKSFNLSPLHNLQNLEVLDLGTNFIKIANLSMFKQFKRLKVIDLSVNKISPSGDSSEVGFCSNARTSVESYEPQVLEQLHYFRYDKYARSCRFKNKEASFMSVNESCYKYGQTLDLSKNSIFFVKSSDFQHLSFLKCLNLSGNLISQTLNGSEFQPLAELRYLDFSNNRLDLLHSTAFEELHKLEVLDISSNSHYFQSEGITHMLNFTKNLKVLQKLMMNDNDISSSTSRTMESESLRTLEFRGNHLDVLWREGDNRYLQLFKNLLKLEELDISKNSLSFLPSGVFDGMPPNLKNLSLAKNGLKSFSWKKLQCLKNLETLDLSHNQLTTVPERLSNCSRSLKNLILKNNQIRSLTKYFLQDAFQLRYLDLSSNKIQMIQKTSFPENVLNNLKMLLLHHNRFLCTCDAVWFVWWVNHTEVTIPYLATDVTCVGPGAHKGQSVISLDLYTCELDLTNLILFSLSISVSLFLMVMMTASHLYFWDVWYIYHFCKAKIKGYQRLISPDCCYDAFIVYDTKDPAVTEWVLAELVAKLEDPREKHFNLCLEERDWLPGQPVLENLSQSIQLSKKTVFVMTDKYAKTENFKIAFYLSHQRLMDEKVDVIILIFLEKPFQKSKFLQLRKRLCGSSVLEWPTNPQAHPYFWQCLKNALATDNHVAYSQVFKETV
In short: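 HEK293 cells stably expressing human TLR7 or TLR8, transiently transfected with SEAP reporter plasmid; medium replaced, SIMRA compounds added, 18 h incubation. Supernatant SEAP measured by QuantiBlue; expressed as fold increase in NF-κB activity over PBS control. Tabulated data at 50 μg/mL, representative of three independent experiments.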

PBMC [22] = assay: Immunomodulatory activity in human PBMC assessed as induction of MIP1alpha after 24 hrs; type: functional, cell-based; in short: as §2
PBMC [23] = assay: Immunomodulatory activity in human PBMC assessed as induction of IL6 after 24 hrs; type: functional, cell-based; in short: as §2
PBMC [24] = assay: Immunomodulatory activity in human PBMC assessed as induction of MIP1beta at 50 ug/ml after 24 hrs; type: functional, cell-based; in short: as §2

- Ratio (Homo sapiens [7]): 15.9
- fold change (FC) [21]: 27
SMILES: Nc1ccn([C@@H]2O[C@H](COP(=O)(S)O[C@H]3[C@@H](O)[C@H](n4cnc5c(N)ncnc54)O[C@@H]3CO)[C@@H](OP(=O)(S)OC[C@H]3O[C@@H](n4ccc(=O)[nH]c4=O)[C@H](O)[C@@H]3OP(=O)(S)OC[C@H]3O[C@@H](n4ccc5c(=O)[nH]c(N)nc54)[C@H](O)[C@@H]3OP(=O)(S)OC[C@H]3O[C@@H](n4ccc(N)nc4=O)[C@H](O)[C@@H]3OP(=O)(S)OC[C@H]3O[C@@H](n4ccc5c(=O)[nH]c(N)nc54)[C@H](O)[C@@H]3OP(=O)(S)OC[C@H]3O[C@@H](n4cnc5c(N)ncnc54)[C@H](O)[C@@H]3OP(=O)(S)OC[C@H]3O[C@@H](n4ccc5c(=O)[nH]c(N)nc54)[C@H](O)[C@@H]3OP(=O)(S)OC[C@H]3O[C@@H](n4ccc(N)nc4=O)[C@H](O)[C@@H]3OP(=O)(S)OC[C@H]3O[C@@H](n4ccc(=O)[nH]c4=O)[C@H](O)[C@@H]3OP(=O)(S)OC[C@H]3O[C@@H](n4ccc(=O)[nH]c4=O)[C@H](O)[C@@H]3OP(=O)(S)OCC(O)COP(=O)(S)O[C@H]3[C@@H](O)[C@H](n4ccc(=O)[nH]c4=O)O[C@@H]3COP(=O)(S)O[C@H]3[C@@H](O)[C@H](n4ccc(=O)[nH]c4=O)O[C@@H]3COP(=O)(S)O[C@H]3[C@@H](O)[C@H](n4ccc(N)nc4=O)O[C@@H]3COP(=O)(S)O[C@H]3[C@@H](O)[C@H](n4ccc5c(=O)[nH]c(N)nc54)O[C@@H]3COP(=O)(S)O[C@H]3[C@@H](O)[C@H](n4cnc5c(N)ncnc54)O[C@@H]3COP(=O)(S)O[C@H]3[C@@H](O)[C@H](n4ccc5c(=O)[nH]c(N)nc54)O[C@@H]3COP(=O)(S)O[C@H]3[C@@H](O)[C@H](n4ccc(N)nc4=O)O[C@@H]3COP(=O)(S)O[C@H]3[C@@H](O)[C@H](n4ccc5c(=O)[nH]c(N)nc54)O[C@@H]3COP(=O)(S)O[C@H]3[C@@H](O)[C@H](n4ccc(=O)[nH]c4=O)O[C@@H]3COP(=O)(S)O[C@H]3[C@@H](O)[C@H](n4ccc(N)nc4=O)O[C@@H]3COP(=O)(S)O[C@H]3[C@@H](O)[C@H](n4cnc5c(N)ncnc54)O[C@@H]3CO)[C@H]2O)c(=O)n1 (stereo not given in full)
- Activity (Homo sapiens [1]): Active
- Activity (PBMC [2]): 196 pg/mL
- Activity (PBMC [3]): 256 pg/mL
- Activity (Homo sapiens [4]): Active
- Activity (Homo sapiens [5]): Active
- Activity (Mus musculus): Active
- Activity (Homo sapiens [6]): Active
- Activity (PBMC [8]): 4890 pg/mL
- Activity (Homo sapiens [9]): Active
- Activity (Homo sapiens [10]): Active
- Activity (Homo sapiens [11]): Active
- Activity (PBMC [12]): Dose-dependent effect
- Activity (PBMC [13]): Dose-dependent effect
- Activity (PBMC [14]): 266 pg/mL
- Activity (PBMC [15]): 51400 pg/mL
- Activity (PBMC [16]): 2580 pg/mL
- Activity (PBMC [17]): 395 pg/mL
- Activity (PBMC [18]): Dose-dependent effect
- Activity (PBMC [19]): 337 pg/mL
- Activity (Homo sapiens [20]): Active
- Activity (PBMC [22]): Dose-dependent effect
- Activity (PBMC [23]): Dose-dependent effect
- Activity (PBMC [24]): 8980 pg/mL
